ChEMBL document CHEMBL3407479, “Structure-activity relationship for the oxadiazole class of antibiotics” (J Med Chem, 2015)
≈ marks a conversion by molar mass, not a printed value.

Columns and labels:
Staphylococcus aureus [1] = assay: Antibacterial activity against mecA-positive, ciprofloxacin/gentamicin/oxacillin/penicillin/linezolid-resistant Staphylococcus aureus NRS120 after 16 to 20 hrs by broth microdilution method; format: functional
[2] = AUC (0 to 8 hrs) in ICR mouse at 50 mg/kg, iv; format: ADME, organism-based; parameters: time < 8 hr, dose 50 mg/kg, route intravenous; details: plasma
Enterococcus faecium [3] = assay: Antibacterial activity against Enterococcus faecium NCTC 7171 after 16 to 20 hrs by broth microdilution method; format: functional
Enterococcus faecium [4] = assay: Antibacterial activity against vancomycin-susceptible Enterococcus faecium 119-39A clinical isolate after 16 to 20 hrs by broth microdilution method; format: functional
[5] = system: Staphylococcus haemolyticus; assay: Antibacterial activity against Staphylococcus haemolyticus ATCC 29970 after 16 to 20 hrs by broth microdilution method; format: functional
Staphylococcus aureus [6] = assay: Antibacterial activity against methicillin-sensitive Staphylococcus aureus ATCC 29213 after 16 to 20 hrs by broth microdilution method; format: functional
HepG2 = assay: Cytotoxicity against human HepG2 cells assessed as cell viability after 16 hrs by XTT assay; format: cell-based; details: HepG2, 16 h
Procedure, shortened: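 HepG2 cells were run in triplicate in an XTT viability assay. IC50 was derived from the concentration–response data.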

Enterococcus faecalis [7] = assay: Antibacterial activity against vancomycin-susceptible Enterococcus faecalis 201 clinical isolate after 16 to 20 hrs by broth microdilution method; format: functional
Staphylococcus aureus [8] = assay: Antibacterial activity against mecA-positive, ciprofloxacin/gentamicin/oxacillin/penicillin/linezolid-resistant Staphylococcus aureus NRS119 after 16 to 20 hrs by broth microdilution method; format: functional
Staphylococcus aureus [9] = assay: Antibacterial activity against vancomycin/methicillin-resistant Staphylococcus aureus VRS1 clinical isolate after 16 to 20 hrs by broth microdilution method; format: functional
[10] = system: Staphylococcus epidermidis; assay: Antibacterial activity against Staphylococcus epidermidis ATCC 35547 after 16 to 20 hrs by broth microdilution method; format: functional
Enterococcus faecium [11] = assay: Antibacterial activity against vancomycin-resistant Enterococcus faecium 106 clinical isolate after 16 to 20 hrs by broth microdilution method
[12] = Plasma protein binding in human at 10 uM after 6 hrs by equilibrium dialysis assay; format: ADME, cell-free
Bacillus cereus = assay: Antibacterial activity against Bacillus cereus ATCC 13061 after 16 to 20 hrs by broth microdilution method; format: functional
Bacillus licheniformis = assay: Antibacterial activity against Bacillus licheniformis ATCC 12759 after 16 to 20 hrs by broth microdilution method; format: functional
Streptococcus oralis = assay: Antibacterial activity against Streptococcus oralis ATCC 9811 after 16 to 20 hrs by broth microdilution method; format: functional
Enterococcus faecalis [13] = assay: Antibacterial activity against vancomycin-resistant Enterococcus faecalis 99 clinical isolate after 16 to 20 hrs by broth microdilution method; format: functional
Enterococcus faecalis [14] = assay: Antibacterial activity against Enterococcus faecalis ATCC 29212 after 16 to 20 hrs by broth microdilution method; format: functional
Streptococcus pyogenes = assay: Antibacterial activity against Streptococcus pyogenes ATCC 49399 after 16 to 20 hrs by broth microdilution method; format: functional
Staphylococcus aureus [15] = assay: Antibacterial activity against vancomycin/methicillin-resistant Staphylococcus aureus VRS2 clinical isolate after 16 to 20 hrs by broth microdilution method; format: functional
Staphylococcus aureus [16] = assay: Antibacterial activity against mecA-positive, methicillin/oxacillin/tetracycline-resistant and vancomycin/linezolid susceptible Staphylococcus aureus COL after 16 to 20 hrs by broth microdilution method; format: functional
Staphylococcus aureus [17] = assay: Antibacterial activity against mecA-positive, methicillin/oxacillin/tetracycline-resistant and vancomycin/linezolid susceptible Staphylococcus aureus ATCC 27660 after 16 to 20 hrs by broth microdilution method; format: functional
[18] = Plasma protein binding in human by equilibrium dialysis assay

SMILES	MIC (Staphylococcus aureus [1])	MIC (Enterococcus faecium [3])	MIC (Enterococcus faecium [4])	MIC [5]	MIC (Staphylococcus aureus [6])	IC50 (HepG2)	MIC (Enterococcus faecalis [7])	MIC (Staphylococcus aureus [8])	MIC (Staphylococcus aureus [9])	MIC [10]	MIC (Enterococcus faecium [11])	PPB [12]	MIC (Bacillus cereus)	MIC (Bacillus licheniformis)	MIC (Streptococcus oralis)	MIC (Enterococcus faecalis [13])	MIC (Enterococcus faecalis [14])	MIC (Streptococcus pyogenes)	MIC (Staphylococcus aureus [15])	MIC (Staphylococcus aureus [16])	other results
Oc1ccc(-c2nc(-c3ccc(Oc4ccc(C(F)(F)F)cc4)cc3)no2)cc1	2 µg/mL (≈ 5.02 µM)	2 µg/mL (≈ 5.02 µM)	1 µg/mL (≈ 2.51 µM)	2 µg/mL (≈ 5.02 µM)	1 µg/mL (≈ 2.51 µM)	25.8 µg/mL (≈ 64.8 µM)	2 µg/mL (≈ 5.02 µM)	2 µg/mL (≈ 5.02 µM)	2 µg/mL (≈ 5.02 µM)	2 µg/mL (≈ 5.02 µM)	2 µg/mL (≈ 5.02 µM)	99.9%	2 µg/mL (≈ 5.02 µM)	2 µg/mL (≈ 5.02 µM)	32 µg/mL (≈ 80.3 µM)	2 µg/mL (≈ 5.02 µM)	2 µg/mL (≈ 5.02 µM)	32 µg/mL (≈ 80.3 µM)	2 µg/mL (≈ 5.02 µM)	2 µg/mL (≈ 5.02 µM)	AUC(0-t) at 8 h [2]: 44200 ng·h/mL; MIC (Staphylococcus aureus [17]): 2 µg/mL (≈ 5.02 µM)
Cc1onc(-c2ccccc2)c1C(=O)N[C@@H]1C(=O)N2[C@@H]1SC(C)(C)[C@@H]2C(=O)O [OXACILLIN]	–	–	–	–	–	–	–	–	–	–	–	–	–	–	–	–	–	–	–	–	fraction unbound [18]: < 0.09
FC(F)(F)c1ccc(Oc2ccc(-c3noc(-c4n[nH]cc4Cl)n3)cc2)cc1	64 µg/mL (≈ 157 µM)	16 µg/mL (≈ 39.3 µM)	> 128 µg/mL	> 128 µg/mL	–	24.1 µg/mL (≈ 59.3 µM)	> 128 µg/mL	–	1 µg/mL (≈ 2.46 µM)	> 128 µg/mL	> 128 µg/mL	97.8%	> 128 µg/mL	> 128 µg/mL	> 128 µg/mL	> 128 µg/mL	> 128 µg/mL	> 128 µg/mL	0.5 µg/mL (≈ 1.23 µM)	> 128 µg/mL	MIC (Staphylococcus aureus [17]): 2 µg/mL (≈ 4.92 µM)
C#Cc1c[nH]nc1-c1nc(-c2ccc(Oc3ccc(C(F)(F)F)cc3)cc2)no1	> 128 µg/mL	> 128 µg/mL	> 128 µg/mL	> 128 µg/mL	0.25 µg/mL (≈ 0.631 µM)	9.8 µg/mL (≈ 24.7 µM)	> 128 µg/mL	32 µg/mL (≈ 80.7 µM)	1 µg/mL (≈ 2.52 µM)	> 128 µg/mL	> 128 µg/mL	96.4%	> 128 µg/mL	> 128 µg/mL	> 128 µg/mL	> 128 µg/mL	> 128 µg/mL	> 128 µg/mL	0.5 µg/mL (≈ 1.26 µM)	> 128 µg/mL	MIC (Staphylococcus aureus [17]): 0.5 µg/mL (≈ 1.26 µM)
CCCCCCCCCC(=O)N[C@@H](Cc1c[nH]c2ccccc12)C(=O)N[C@H](CC(N)=O)C(=O)N[C@@H](CC(=O)O)C(=O)N[C@@H]1C(=O)NCC(=O)N[C@@H](CCCN)C(=O)N[C@@H](CC(=O)O)C(=O)N[C@H](C)C(=O)N[C@@H](CC(=O)O)C(=O)NCC(=O)N[C@H](CO)C(=O)N[C@@H]([C@H](C)CC(=O)O)C(=O)N[C@@H](CC(=O)c2ccccc2N)C(=O)O[C@@H]1C	–	–	–	–	–	–	–	–	–	–	–	–	–	–	–	–	–	–	–	–	fraction unbound [18]: < 0.09
CC(C)Nc1c[nH]nc1-c1nc(-c2ccc(Oc3ccc(C(F)(F)F)cc3)cc2)no1	> 128 µg/mL	32 µg/mL (≈ 74.5 µM)	> 128 µg/mL	> 128 µg/mL	0.5 µg/mL (≈ 1.16 µM)	3.9 µg/mL (≈ 9.08 µM)	> 128 µg/mL	2 µg/mL (≈ 4.66 µM)	1 µg/mL (≈ 2.33 µM)	> 128 µg/mL	> 128 µg/mL	91.6%	> 128 µg/mL	> 128 µg/mL	> 128 µg/mL	> 128 µg/mL	> 128 µg/mL	> 128 µg/mL	4 µg/mL (≈ 9.32 µM)	> 128 µg/mL	MIC (Staphylococcus aureus [17]): 0.5 µg/mL (≈ 1.16 µM)
Fc1ccc(Oc2ccc(-c3noc(-c4n[nH]cc4Cl)n3)cc2)cc1	64 µg/mL (≈ 179 µM)	32 µg/mL (≈ 89.7 µM)	> 128 µg/mL	> 128 µg/mL	1 µg/mL (≈ 2.8 µM)	18.2 µg/mL (≈ 51 µM)	> 128 µg/mL	2 µg/mL (≈ 5.61 µM)	1 µg/mL (≈ 2.8 µM)	> 128 µg/mL	> 128 µg/mL	94.5%	> 128 µg/mL	> 128 µg/mL	> 128 µg/mL	> 128 µg/mL	> 128 µg/mL	> 128 µg/mL	–	> 128 µg/mL	–
CN[C@H](CC(C)C)C(=O)N[C@H]1C(=O)N[C@@H](CC(N)=O)C(=O)N[C@H]2C(=O)N[C@H]3C(=O)N[C@H](C(=O)N[C@H](C(=O)O)c4cc(O)cc(O)c4-c4cc3ccc4O)[C@H](O)c3ccc(c(Cl)c3)Oc3cc2cc(c3O[C@@H]2O[C@H](CO)[C@@H](O)[C@H](O)[C@H]2O[C@H]2C[C@](C)(N)[C@H](O)[C@H](C)O2)Oc2ccc(cc2Cl)[C@H]1O [VANCOMYCIN]	–	–	–	–	–	–	–	–	–	16 µg/mL (≈ 11 µM)	256 µg/mL (≈ 177 µM)	–	–	–	–	–	2 µg/mL (≈ 1.38 µM)	0.6 µg/mL (≈ 0.414 µM)	–	–	–
Nc1c[nH]nc1-c1nc(-c2ccc(Oc3ccccc3)cc2)no1	–	–	–	–	16 µg/mL (≈ 50.1 µM)	–	–	–	–	–	–	–	–	–	–	–	–	–	–	–	–
CC(C)Nc1c[nH]nc1-c1nc(-c2ccc(Oc3ccccc3)cc2)no1	–	–	–	–	0.5 µg/mL (≈ 1.38 µM)	–	–	–	–	–	–	–	–	–	–	–	–	–	–	–	–
